# Legend:
# [1] = Minimum inhibitory concentration against Mtb H37Ra using Middlebrook 7H9 with glycerol and OADC enrichment; assay type: functional; settings: Mycobacterium tuberculosis
# Outline: (§1)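 Run in-house in Middlebrook 7H9 broth with glycerol and OADC enrichment, pH 6.6, against Mtb H37Ra or M. avium; the M. avium strains came from the National Jewish Center, Denver. Ethambutol served as a reference drug. The read-out is the MIC.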
# [2] = Minimum inhibitory concentration against Mtb H37Rv using Middlebrook 7H9 with glycerol and OADC enrichment; assay type: functional; settings: Mycobacterium tuberculosis
# [3] = Partition coefficient was evaluated using method of Morgiuchi et al; assay type: physicochemical; settings: octanol/water; read-out: mLog P
# [4] = Minimum inhibitory concentration against MAC NJ211 using Middlebrook 7H9 with glycerol and OADC enrichment; assay type: functional; settings: Mycobacterium avium; outline: as §1
Compound,MIC [1] [µg/mL],MIC [2] [µg/mL],logP [3],MIC [4] [µg/mL]
O=C(OCc1ccccc1)c1cnccn1,16,> 6.25,0.94,> 128
O=C(O)c1cnc2ccccc2n1,> 128,,,> 128
NNC(=O)c1cnc2ccccc2n1,64,> 6.25,0.16,> 128
CC(=O)Oc1ccc(COC(=O)c2ccccc2)cc1,16,> 6.25,3.38,128
CC(=O)Oc1ccc(COC(=O)c2cnc3ccccc3n2)cc1,0.5,6.25,2.15,16
O=C(OCc1ccc([N+](=O)[O-])cc1)c1cnc2ccccc2n1,> 128,> 6.25,2.27,> 128
CCCOC(=O)c1cnc2ccccc2n1,64,6.25,1.41,128
CCCCCCCCOC(=O)c1cnc2ccccc2n1,128,> 6.25,2.61,128
CC(=O)OCc1ccc([N+](=O)[O-])cc1,> 128,> 6.25,2.02,> 128
COC(=O)c1cnc2ccccc2n1,> 128,> 6.25,0.84,> 128
CCCCCCC(C)OC(=O)c1cnc2ccccc2n1 (configuration not stated),64,> 6.25,2.7,128
CC(=O)Oc1ccc(COC(=O)c2cnccn2)cc1,< 0.25,6.25,0.92,16
O=C(OCc1ccccc1[N+](=O)[O-])c1cnccn1,64,> 6.25,0.99,> 128
O=C(OCc1ccccc1[N+](=O)[O-])c1cnc2ccccc2n1,> 128,> 6.25,2.27,> 128
CC(=O)OCc1ccc(OC(C)=O)cc1,8,,2.03,128
O=C(OCc1ccc([N+](=O)[O-])cc1)c1ccccc1,,> 6.25,3.45,
O=C(OCc1ccc(C(F)(F)F)cc1)c1cnccn1,128,> 6.25,1.87,> 128
O=C(OCc1ccc([N+](=O)[O-])cc1)c1cnccn1,128,6.25,0.99,> 128
O=C(OCc1ccc([N+](=O)[O-])cc1)c1ccccn1,128,> 6.25,2.29,> 128
NC(=O)c1cnc2ccccc2n1,> 128,> 6.25,0.13,> 128
O=C(O)c1cnccn1 [PYRAZINOIC ACID],64,,,> 128
